Measured values published in ChEMBL document CHEMBL2176978, “Fragment-based discovery of bromodomain inhibitors part 2: optimization of phenylisoxazole sulfonamides” (J Med Chem, 2012).
pIC50, pKd: −log10 of the molar value. ≈ marks a conversion by molar mass, not a printed value.

Assays:
[1] = biological target: T1, ATPase family AAA domain-containing protein 2B (Homo sapiens) (UniProt Q9ULI0); assay: Inhibition of His6FLAG-tagged ATD2B expressed in Escherichia coli assessed as change in melting temperature at 100 uM by thermal shift assay
T1 sequence (whole entry): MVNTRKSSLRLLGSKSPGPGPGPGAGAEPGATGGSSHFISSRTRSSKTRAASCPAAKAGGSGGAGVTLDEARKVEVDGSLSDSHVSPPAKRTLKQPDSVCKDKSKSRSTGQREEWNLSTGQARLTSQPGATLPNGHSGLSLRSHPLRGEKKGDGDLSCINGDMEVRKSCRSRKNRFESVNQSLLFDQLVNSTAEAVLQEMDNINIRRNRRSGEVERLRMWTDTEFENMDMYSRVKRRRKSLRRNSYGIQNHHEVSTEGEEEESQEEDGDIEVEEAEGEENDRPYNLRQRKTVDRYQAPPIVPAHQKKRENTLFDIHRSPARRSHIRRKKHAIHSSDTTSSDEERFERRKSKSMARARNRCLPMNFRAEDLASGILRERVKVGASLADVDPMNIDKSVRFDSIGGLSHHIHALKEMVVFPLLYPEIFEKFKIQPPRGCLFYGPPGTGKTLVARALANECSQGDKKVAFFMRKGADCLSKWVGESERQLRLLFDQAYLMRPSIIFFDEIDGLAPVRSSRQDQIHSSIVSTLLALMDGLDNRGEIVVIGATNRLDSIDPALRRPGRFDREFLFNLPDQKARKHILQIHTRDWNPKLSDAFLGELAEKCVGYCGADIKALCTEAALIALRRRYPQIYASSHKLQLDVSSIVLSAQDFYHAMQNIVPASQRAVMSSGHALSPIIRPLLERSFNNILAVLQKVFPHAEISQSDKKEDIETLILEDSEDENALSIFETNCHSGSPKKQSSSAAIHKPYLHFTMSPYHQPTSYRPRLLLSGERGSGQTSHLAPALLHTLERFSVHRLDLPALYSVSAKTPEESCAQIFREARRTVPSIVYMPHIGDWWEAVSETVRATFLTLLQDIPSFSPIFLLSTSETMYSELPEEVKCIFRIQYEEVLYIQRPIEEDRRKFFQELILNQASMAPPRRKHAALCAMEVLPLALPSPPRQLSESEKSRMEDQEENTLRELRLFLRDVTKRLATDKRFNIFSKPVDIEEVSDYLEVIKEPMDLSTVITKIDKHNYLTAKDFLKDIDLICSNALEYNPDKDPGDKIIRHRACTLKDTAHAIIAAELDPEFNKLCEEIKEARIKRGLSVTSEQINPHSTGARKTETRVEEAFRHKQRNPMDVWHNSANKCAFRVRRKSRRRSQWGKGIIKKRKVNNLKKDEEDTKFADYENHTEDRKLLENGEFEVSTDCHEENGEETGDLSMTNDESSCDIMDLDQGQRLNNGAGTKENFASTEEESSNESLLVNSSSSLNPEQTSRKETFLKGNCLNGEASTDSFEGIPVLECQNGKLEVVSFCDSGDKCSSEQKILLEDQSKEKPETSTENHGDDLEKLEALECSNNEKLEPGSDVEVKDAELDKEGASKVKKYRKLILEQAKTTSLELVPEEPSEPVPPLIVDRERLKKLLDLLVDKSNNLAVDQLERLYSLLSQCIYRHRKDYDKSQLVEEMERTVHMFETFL
Summary of the method: (§1)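 Thermal melt: protein heated with or without 100 μM compound, at least duplicate; Sypro orange at 1:1000 in PBS with 10% glycerol; ramp 1 °C/min, fluorescence read every 0.5 °C; ΔTm reported.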

[2] = biological target: T2, Bromodomain-containing protein 2 (Homo sapiens, UniProt P25440); assay: Inhibition of His6-tagged BRD2 expressed in Escherichia coli assessed as inhibition of binding to SGRG-K(Ac)-GG-K(Ac)-GLG-K(Ac)-GGA-K(Ac)-RHGSGSK-biotin after 1 hr by TR-FRET assay
Summary of the method: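 TR-FRET competition using tandem bromodomain construct; displacement of a tetra-acetylated biotinylated peptide measured, IC50 reported.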
Target sequence in this assay (P25440 whole entry): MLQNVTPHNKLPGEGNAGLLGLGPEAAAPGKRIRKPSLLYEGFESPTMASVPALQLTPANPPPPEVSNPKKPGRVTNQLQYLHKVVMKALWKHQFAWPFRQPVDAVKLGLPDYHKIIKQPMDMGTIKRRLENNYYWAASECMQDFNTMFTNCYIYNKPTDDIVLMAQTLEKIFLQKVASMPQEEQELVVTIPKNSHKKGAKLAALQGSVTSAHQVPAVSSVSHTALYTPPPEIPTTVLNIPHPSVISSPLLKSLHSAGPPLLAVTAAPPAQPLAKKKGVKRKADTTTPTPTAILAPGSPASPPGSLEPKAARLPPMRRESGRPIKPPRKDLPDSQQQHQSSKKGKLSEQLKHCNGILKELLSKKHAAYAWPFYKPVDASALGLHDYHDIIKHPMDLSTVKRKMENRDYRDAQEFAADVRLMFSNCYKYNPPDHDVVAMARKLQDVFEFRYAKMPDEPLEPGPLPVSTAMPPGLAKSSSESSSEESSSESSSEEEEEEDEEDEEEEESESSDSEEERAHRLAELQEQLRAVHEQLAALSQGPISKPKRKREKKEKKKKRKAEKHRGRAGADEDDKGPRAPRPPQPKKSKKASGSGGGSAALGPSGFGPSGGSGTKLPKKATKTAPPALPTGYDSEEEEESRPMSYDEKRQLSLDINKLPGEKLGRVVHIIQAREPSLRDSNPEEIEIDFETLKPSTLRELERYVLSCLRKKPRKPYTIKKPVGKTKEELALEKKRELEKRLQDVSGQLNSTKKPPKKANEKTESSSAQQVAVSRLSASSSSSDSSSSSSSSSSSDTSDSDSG

[3] = biological target: T3, Bromodomain-containing protein 3 (Homo sapiens, UniProt Q15059); assay: Inhibition of His6-tagged BRD3 expressed in Escherichia coli assessed as inhibition of binding to SGRG-K(Ac)-GG-K(Ac)-GLG-K(Ac)-GGA-K(Ac)-RHGSGSK-biotin after 1 hr by TR-FRET assay
Target sequence in this assay (Q15059 whole entry): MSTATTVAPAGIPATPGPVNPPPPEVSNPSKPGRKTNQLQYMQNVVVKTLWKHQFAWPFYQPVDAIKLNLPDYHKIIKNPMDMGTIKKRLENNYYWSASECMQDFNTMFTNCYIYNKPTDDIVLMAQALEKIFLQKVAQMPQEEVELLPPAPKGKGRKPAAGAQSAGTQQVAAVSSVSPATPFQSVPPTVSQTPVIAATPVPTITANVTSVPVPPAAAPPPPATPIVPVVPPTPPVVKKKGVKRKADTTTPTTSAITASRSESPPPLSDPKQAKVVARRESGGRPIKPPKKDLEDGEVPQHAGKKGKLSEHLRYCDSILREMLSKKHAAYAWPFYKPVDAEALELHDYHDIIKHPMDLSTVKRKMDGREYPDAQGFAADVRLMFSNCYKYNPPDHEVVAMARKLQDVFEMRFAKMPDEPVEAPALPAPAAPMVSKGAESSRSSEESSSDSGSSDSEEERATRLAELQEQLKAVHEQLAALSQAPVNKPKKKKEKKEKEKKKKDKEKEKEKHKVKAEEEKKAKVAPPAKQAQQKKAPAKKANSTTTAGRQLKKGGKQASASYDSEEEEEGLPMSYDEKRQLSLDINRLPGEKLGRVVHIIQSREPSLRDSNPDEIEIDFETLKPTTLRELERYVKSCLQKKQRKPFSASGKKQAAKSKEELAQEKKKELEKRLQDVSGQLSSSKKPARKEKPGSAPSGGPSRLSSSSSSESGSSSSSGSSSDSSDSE

[4] = biological target: T2, Bromodomain-containing protein 2; assay: Binding affinity to His6-tagged BRD2 expressed in Escherichia coli by surface plasmon resonance assay
Summary of the method: (§2)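 SPR with tandem bromodomain (BRD2-BD12 or BRD4-BD12) amine-coupled to CM5 chip after EDC/NHS activation; protein 0.1−2 mg/mL in NaAc pH 4.5−5.5, >5 kRU immobilized, ethanolamine-blocked. Running buffer 50 mM HEPES pH 7.5, 150 mM NaCl.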

[5] = biological target: T3, Bromodomain-containing protein 3; assay: Inhibition of His6FLAG-tagged BRD3-BD12 expressed in Escherichia coli assessed as change in melting temperature at 100 uM by thermal shift assay; summary of the method: as §1
Target sequence in this assay (Q15059 2-726 limits assumed): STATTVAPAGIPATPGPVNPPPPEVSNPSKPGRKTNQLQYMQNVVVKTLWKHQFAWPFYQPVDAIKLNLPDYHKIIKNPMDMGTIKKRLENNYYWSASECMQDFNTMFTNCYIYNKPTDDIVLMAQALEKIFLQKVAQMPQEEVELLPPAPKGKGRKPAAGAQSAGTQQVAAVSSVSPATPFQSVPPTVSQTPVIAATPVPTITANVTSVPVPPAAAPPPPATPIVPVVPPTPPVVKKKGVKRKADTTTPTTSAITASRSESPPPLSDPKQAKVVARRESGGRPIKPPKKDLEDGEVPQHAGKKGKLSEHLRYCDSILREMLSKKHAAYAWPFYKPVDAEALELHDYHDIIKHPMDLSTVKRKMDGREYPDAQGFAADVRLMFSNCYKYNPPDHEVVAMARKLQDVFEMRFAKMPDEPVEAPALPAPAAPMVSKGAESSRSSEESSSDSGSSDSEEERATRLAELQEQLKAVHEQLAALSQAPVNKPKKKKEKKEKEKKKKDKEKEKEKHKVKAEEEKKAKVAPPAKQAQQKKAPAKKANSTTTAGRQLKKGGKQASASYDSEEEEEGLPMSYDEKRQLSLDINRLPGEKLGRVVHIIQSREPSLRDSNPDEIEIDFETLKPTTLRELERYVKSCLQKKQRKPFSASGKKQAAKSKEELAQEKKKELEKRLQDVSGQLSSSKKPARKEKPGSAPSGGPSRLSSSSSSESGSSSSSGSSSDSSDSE

[6] = biological target: T4, Bromodomain-containing protein 4 (Homo sapiens, UniProt O60885); assay: Inhibition of His6-tagged BRD4-BD12 expressed in Escherichia coli assessed as inhibition of binding to SGRG-K(Ac)-GG-K(Ac)-GLG-K(Ac)-GGA-K(Ac)-RHGSGSK-biotin after 1 hr by TR-FRET assay
[7] = Solubility of the compound at pH 5; type: physicochemical; details: buffer
[8] = biological target: T4, Bromodomain-containing protein 4; assay: Binding affinity to His6-tagged BRD4 expressed in Escherichia coli by surface plasmon resonance assay; summary of the method: as §2
[9] = biological target: PH-interacting protein (Homo sapiens) (UniProt Q8WWQ0); assay: Inhibition of His6FLAG-tagged PHIP-BD2 expressed in Escherichia coli assessed as change in melting temperature at 100 uM by thermal shift assay; summary of the method: as §1
[10] = biological target: T2, Bromodomain-containing protein 2; assay: Inhibition of His6FLAG-tagged BRD2-BD12 expressed in Escherichia coli assessed as change in melting temperature at 100 uM by thermal shift assay; summary of the method: as §1
Target sequence in this assay (P25440 whole entry, looked up): as the sequence (P25440 whole entry) above

[11] = Solubility of the compound at pH 7; type: physicochemical; details: buffer
[12] = biological target: T2, Bromodomain-containing protein 2; assay: Inhibition of His6FLAG-tagged BRD2-BD1 expressed in Escherichia coli assessed as change in melting temperature at 100 uM by thermal shift assay; summary of the method: as §1
Target sequence in this assay (P25440 whole entry, looked up): as the sequence (P25440 whole entry) above

PBMC [13] = assay: Antiinflammatory activity in human PBMC assessed as inhibition of LPS-induced IL6 production after 18 to 24 hrs by ELISA; type: functional, cell-based
PBMC [14] = assay: Antiinflammatory activity in human PBMC assessed as inhibition of LPS-induced TNFalpha production after 18 to 24 hrs by ELISA; type: functional, cell-based
Blood = assay: Antiinflammatory activity in human whole blood assessed as inhibition of LPS-induced TNFalpha production after 18 to 24 hrs by ELISA; type: functional, tissue-based

Row | ΔTm [1] [°C] | pIC50 [2] | pIC50 [3] | pKd [4] | RUmax [4] [%] | ΔTm [5] [°C] | pIC50 [6] | solubility [7] [µg/mL] | pKd [8] | RUmax [8] [%] | ΔTm [9] [°C] | ΔTm [10] [°C] | solubility [11] [µg/mL] | ΔTm [12] [°C] | pIC50 (Blood) | SMILES | pIC50 (PBMC [13]) | pIC50 (PBMC [14]; read-out: IC50) | IC50 (PBMC [14]; read-out: pIC50 (converted)) [nM]
1 | < 1 | 5.82 | 5.96 | 5.50 | 34 | 2 | 5.59 | 1120 (≈ 2430 µM) | 5.56 | 25 | < 1 | 2 | 210 (≈ 453 µM) | 1 |  | Cc1noc(C)c1-c1ccc(OCCCN2CCOCC2)c(S(=O)(=O)NC2CCCC2)c1 |  |  | 
2 | < 1 |  |  |  |  | 2 |  | < 1 |  |  | < 1 | 2 | < 1 | 1 | 5.30 | Cc1ccc(-c2c(C)noc2C)cc1S(=O)(=O)NC1CCCC1 | 5.51 | 6.70 | 126
